Results from ChEMBL document CHEMBL4049429, “Enantiospecific Recognition at the A2B Adenosine Receptor by Alkyl 2-Cyanoimino-4-substituted-6-methyl-1,2,3,4-tetrahydropyrimidine-5-carboxylates” (J Med Chem, 2017).

Legend:
Adenosine receptor A2b = biological target: T1, Adenosine receptor A2b (Homo sapiens, UniProt P29275); experiment: Displacement of [3H]DPCPX from human adenosine A2B receptor expressed in HEK293 cell membranes after 30 mins
T1 sequence (P29275 whole entry): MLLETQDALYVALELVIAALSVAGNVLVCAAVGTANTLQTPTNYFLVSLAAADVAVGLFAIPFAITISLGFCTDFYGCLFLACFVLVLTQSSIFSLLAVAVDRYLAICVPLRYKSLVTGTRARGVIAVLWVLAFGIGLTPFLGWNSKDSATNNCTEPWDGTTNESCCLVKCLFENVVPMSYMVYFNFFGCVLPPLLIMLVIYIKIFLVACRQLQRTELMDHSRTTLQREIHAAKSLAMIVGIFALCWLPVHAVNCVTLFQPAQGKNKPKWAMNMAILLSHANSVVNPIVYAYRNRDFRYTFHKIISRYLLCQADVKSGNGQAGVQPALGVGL

[1] = biological target: T2, Adenosine receptor A1 (Homo sapiens) (UniProt P30542); experiment: Displacement of [3H]DPCPX from human adenosine A1 receptor expressed in CHO cell membranes at 1 uM after 60 mins
T2 sequence (whole entry): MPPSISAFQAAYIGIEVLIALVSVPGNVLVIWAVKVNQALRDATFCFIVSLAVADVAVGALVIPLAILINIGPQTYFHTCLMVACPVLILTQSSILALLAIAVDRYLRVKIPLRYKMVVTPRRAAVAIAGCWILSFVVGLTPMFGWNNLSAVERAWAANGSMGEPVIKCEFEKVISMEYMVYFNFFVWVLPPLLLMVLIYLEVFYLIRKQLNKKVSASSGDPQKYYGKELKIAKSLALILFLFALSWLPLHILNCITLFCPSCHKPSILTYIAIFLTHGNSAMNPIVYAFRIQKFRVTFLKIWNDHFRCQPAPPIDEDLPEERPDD
Procedure, shortened: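 Membranes from CHO cells expressing human A1 receptor, labelled with 2 nM [3H]DPCPX. Nonspecific binding defined with 10 μM R-PIA. Incubated 25 °C, 60 min. Percent inhibition of specific binding at 1 μM, average of n = 2.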

[2] = biological target: Adenosine receptor A2a (Homo sapiens) (UniProt P29274); experiment: Displacement of [3H]4-(2-[7-amino-2-(2-furyl)[1,2,4]triazolo[2,3-a][1,3,5]triazin-5-ylamino]ethyl)phenol from human adenosine A2A receptor expressed in human Hela cell membranes at 1 uM after 30 mins
Chain of Adenosine receptor A2a (Homo sapiens) (P29274 whole entry): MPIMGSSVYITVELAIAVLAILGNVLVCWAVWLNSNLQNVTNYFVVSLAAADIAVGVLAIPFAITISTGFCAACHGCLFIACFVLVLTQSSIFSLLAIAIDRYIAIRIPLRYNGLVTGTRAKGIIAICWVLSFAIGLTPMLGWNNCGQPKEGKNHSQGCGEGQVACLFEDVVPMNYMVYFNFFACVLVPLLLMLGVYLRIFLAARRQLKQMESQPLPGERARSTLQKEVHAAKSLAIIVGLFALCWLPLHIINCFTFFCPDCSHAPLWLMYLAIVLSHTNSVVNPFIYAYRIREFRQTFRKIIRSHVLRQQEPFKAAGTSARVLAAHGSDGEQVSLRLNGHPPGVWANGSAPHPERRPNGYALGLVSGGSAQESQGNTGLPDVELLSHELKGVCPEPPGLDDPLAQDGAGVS
Procedure, shortened: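 Membranes from HeLa cells expressing human A2A receptor, labelled with 3 nM radioligand. Nonspecific binding defined with 50 μM NECA. Incubated 25 °C, 30 min. Percent inhibition of specific binding at 1 μM, average of n = 2.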

[3] = biological target: T3, Adenosine receptor A3 (Homo sapiens) (UniProt P0DMS8); experiment: Displacement of [3H]NECA from human adenosine A3 receptor expressed in human Hela cell membranes at 1 uM after 180 mins
T3 sequence (whole entry): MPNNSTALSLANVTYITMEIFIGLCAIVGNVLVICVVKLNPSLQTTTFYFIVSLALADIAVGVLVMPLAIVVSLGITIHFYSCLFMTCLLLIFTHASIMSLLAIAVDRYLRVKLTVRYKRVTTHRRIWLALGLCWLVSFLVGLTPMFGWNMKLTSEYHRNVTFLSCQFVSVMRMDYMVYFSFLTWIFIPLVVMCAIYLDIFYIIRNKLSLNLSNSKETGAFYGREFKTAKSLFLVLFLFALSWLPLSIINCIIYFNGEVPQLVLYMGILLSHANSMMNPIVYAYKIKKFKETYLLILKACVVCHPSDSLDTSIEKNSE
Procedure, shortened: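 Membranes from HeLa cells expressing human A3 receptor, labelled with 30 nM [3H]NECA. Nonspecific binding defined with 100 μM R-PIA. Incubated 25 °C, 180 min. Percent inhibition of specific binding at 1 μM, average of n = 2.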

[4] = biological target: T4, Adenosine receptor A2b (Homo sapiens) (UniProt P29275); experiment: Displacement of [3H]DPCPX from human adenosine A2B receptor expressed in HEK293 cell membranes at 1 uM after 30 mins
T4 sequence (whole entry): T1 sequence (P29275 whole entry)
Procedure, shortened: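 HEK-293 membranes expressing human A2B receptor, labelled with 35 nM [3H]DPCPX. Nonspecific binding with 400 μM NECA. 25 °C, 30 min. Percent inhibition of specific binding at 1 μM, average of n = 2.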

[5] = biological target: T4, Adenosine receptor A2b (Homo sapiens); experiment: Antagonist activity at human adenosine A2B receptor expressed in HEK293 cell […] assessed as inhibition of NECA-stimulated cAMP accumulation preincubated for 15 mins followed by NECA stimulation for 15 mins by enzyme immunoassay; assay type: functional, cell-based
Procedure, shortened: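 Whole HEK-293 cells transfected with human A2B receptor, grown at 37 °C, 5% CO2 in EMEM F-12 with 10% FCS and 1% L-glutamine. Washed, then preincubated 15 min at 37 °C in EMEM-F12/25 mM HEPES pH 7.4 with 30 μM rolipram plus test compound. Stimulated with 10 μM NECA for 15 min. Lysed, intracellular cAMP read by enzyme immunoassay at 450 nm. KB derived from IC50 by the Leff and Dougall method. n = 3, each in duplicate.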

| SMILES | Ki (Adenosine receptor A2b) [nM] | inhibition [1] [%] | inhibition [2] [%] | inhibition [3] [%] | inhibition [4] [%] | Kb [5] [nM] |
| --- | --- | --- | --- | --- | --- | --- |
| CC1=C(C(=O)OC(C)C)[C@@H](c2ccco2)N/C(=N/C#N)N1 | 15.1 | 2 | 4 | 4 | – | – |
| CC1=C(C(=O)OC(C)C)C(C2CCCC2)NC(=O)N1 (stereo unspecified) | – | 1 | 1 | 7 | 3 | – |
| CC1=C(C(=O)OC(C)C)C(c2ccccc2)NC(=O)N1 (stereo unspecified) | – | 2 | 1 | 2 | 2 | – |
| CC1=C(C(=O)OC(C)C)C(c2ccco2)NC(=O)N1 (stereo unspecified) | – | 20 | 30 | 1 | – | – |
| CC1=C(C(=O)OC(C)C)[C@H](c2ccco2)N/C(=N/C#N)N1 | – | 18 | 10 | 1 | 23 | – |
| CCOC(=O)C1=C(C)NC(=O)NC1C1CCCC1 (stereo unspecified) | – | 3 | 1 | 18 | 2 | – |
| CCOC(=O)C1=C(C)NC(=O)NC1c1ccccc1 (stereo unspecified) | – | 1 | 10 | 2 | 2 | – |
| CCOC(=O)C1=C(C)NC(=O)NC1c1ccco1 (stereo unspecified) | – | 18 | 41 | – | – | – |
| CCOC(=O)C1=C(C)NC(=O)NC1c1cccs1 (stereo unspecified) | – | 1 | – | 1 | 44 | – |
| CCOC(=O)C1=C(C)NC(=O)NC1c1ccoc1 (stereo unspecified) | – | – | 39 | – | – | – |
| CC1=C(C(=O)OC(C)C)C(c2ccco2)N/C(=N/C#N)N1 (racemic) | 24.3 | 21 | 19 | 4 | – | 116 |
| CC1=C(C(=O)OC(C)C)C(C2CCCC2)N/C(=N/C#N)N1 (racemic) | – | 3 | 5 | 3 | 11 | – |

Second part, the compound after the results:

| Ki (Adenosine receptor A2b) [nM] | inhibition [1] [%] | inhibition [2] [%] | inhibition [3] [%] | inhibition [4] [%] | Kb [5] [nM] | SMILES |
| --- | --- | --- | --- | --- | --- | --- |
| – | – | – | 1 | – | – | CC1=C(C(=O)OC(C)C)C(c2ccsc2)NC(=O)N1 (stereo unspecified) |
| – | 22 | 39 | 24 | – | – | CCOC(=O)C1=C(C)NC(=O)NC1c1ccsc1 (stereo unspecified) |
| 102 | 28 | 31 | 14 | – | – | CCOC(=O)C1=C(C)N/C(=N\C#N)NC1c1ccoc1 (racemic) |
| 51 | 26 | 33 | 3 | – | – | CCOC(=O)C1=C(C)N/C(=N\C#N)NC1c1cccs1 (racemic) |
| 461 | 29 | 30 | 23 | – | – | CCOC(=O)C1=C(C)N/C(=N\C#N)NC1c1ccsc1 (racemic) |
| 900 | 27 | 20 | 20 | – | – | CCOC(=O)C1=C(C)N/C(=N\C#N)NC1c1ccco1 (racemic) |
| 349 | 31 | 16 | 27 | – | – | CC1=C(C(=O)OC(C)C)C(c2cccs2)N/C(=N/C#N)N1 (racemic) |
| 59.4 | 34 | 25 | 41 | – | – | CC1=C(C(=O)OC(C)C)C(c2ccoc2)N/C(=N/C#N)N1 (racemic) |
| 647 | 11 | 18 | 13 | – | – | CC1=C(C(=O)OC(C)C)C(c2ccsc2)N/C(=N/C#N)N1 (racemic) |
| – | 20 | 12 | 6 | 32 | – | CC1=C(C(=O)OC(C)C)C(c2ccccc2)N/C(=N/C#N)N1 (racemic) |
| – | 11 | 10 | 4 | 19 | – | CCOC(=O)C1=C(C)N/C(=N\C#N)NC1C1CCCC1 (racemic) |
| – | 18 | 13 | 13 | 25 | – | CCOC(=O)C1=C(C)N/C(=N\C#N)NC1c1ccccc1 (racemic) |
